Test results taken from ChEMBL document CHEMBL2029341, “Synthesis and evaluation of indole-based chalcones as inducers of methuosis, a novel type of nonapoptotic cell death” (J Med Chem, 2012).
Activity calls are given as the source filed them. The calls are words filed in the database; no cut-off is given here.

How the values were obtained:
U-251 [1] = experiment: Cytotoxicity against human U251 cells assessed as reduction of cell viability at 10 uM after 48 hrs by MTT assay relative to control
U-251 [2] = experiment: Induction of methuosis in human U251 cells assessed as induction of cellular vacuolization at 10 uM after 24 to 48 hrs by phase contrast microscopic analysis; format: functional, cell-based
How it was run: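 U251 glioblastoma cells in DMEM with 10% FBS at 37 °C under 5% CO2. Compound added in DMSO at 10 μM one day after plating; vehicle-only controls. Live cells examined by phase-contrast microscopy at 24 and 48 h for phase-lucent cytoplasmic vacuoles, with cell rounding and detachment taken as methuosis hallmarks.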

U-251 [3] = experiment: Cytotoxicity against human U251 cells assessed as colony formation at 10 uM treated for 48 hrs followed by washout measured after 2 weeks relative to control
U-251 [4] = experiment: Cytotoxicity against human U251 cells assessed as inhibition of colony formation at 10 uM treated for 48 hrs followed by washout measured after 2 weeks relative to control; format: functional
How it was run: (§1)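 U251 cells at 2,500 per 100 mm dish; one day after plating, compound added for 48 h (10 μM, or graded concentrations), then removed and cultures refed every 2 d. Colonies >50 cells counted at two weeks after methanol fixation and crystal violet staining; percent of DMSO control dishes, mean ± S.D. of three dishes.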

U-251 [5] = experiment: Cytotoxicity against human U251 cells assessed as inhibition of colony formation at 5 to 20 uM treated for 48 hrs followed by washout measured after 2 weeks relative to control; format: functional, cell-based
How it was run: as §1

U-251 [6] = experiment: Induction of methuosis in human U251 cells assessed as induction of cellular vacuolization at 2.5 uM after 1 to 2 days by phase contrast microscopic analysis; format: functional, cell-based
How it was run: (§2)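 One day after plating, U251 cells given 2.5 μM or 10 μM final compound or DMSO vehicle; live cells viewed by phase-contrast microscopy on three sequential days, without medium change or compound replenishment, for phase-lucent cytoplasmic vacuoles, rounding and detachment.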

U-251 [7] = experiment: Induction of methuosis in human U251 cells assessed as induction of cellular vacuolization at 2.5 to 10 uM after 3 days by phase contrast microscopic analysis; format: functional, cell-based
U-251 [8] = experiment: Induction of methuosis in human temozolomide-resistant U251 cells assessed as induction of cellular vacuolization at 2.5 to 10 uM after 3 days by phase contrast microscopic analysis; format: functional, cell-based
U-251 [9] = experiment: Cytotoxicity against human temozolomide-resistant U251 cells assessed as reduction of cell viability at 2.5 to 10 uM after 48 hrs by colony formation assay
U-251 [10] = experiment: Cytotoxicity against human U251 cells assessed as reduction of cell growth and viability at 2.5 to 10 uM after 3 days by cell counting
U-251 [11] = experiment: Induction of methuosis in human U251 cells assessed as induction of cellular vacuolization at 2.5 after 3 days by phase contrast microscopic analysis; format: functional, cell-based
How it was run: as §2

U-251 [12] = experiment: Cytotoxicity against human U251 cells after 48 hrs by MTT assay; details: U-251, 48 h
U-251 [13] = experiment: Cytotoxicity against human U251 cells assessed as inhibition of colony formation at 2 to 10 uM treated for 48 hrs followed by washout measured after 2 weeks relative to control; format: functional, cell-based
How it was run: as §1

Cc1[nH]c2ccc(O)cc2c1/C=C/C(=O)c1ccncc1
Activity (U-251 [1]): 101% | Activity (U-251 [2]): Active | level, % of control at 10 µM (U-251 [3]): 43%

Oc1cccc(/N=C/c2c[nH]c3ccccc23)c1
Activity (U-251 [2]): inactive

COc1ccc2[nH]cc(/C=C/C(=O)c3cccnc3)c2c1
Activity (U-251 [1]): 90% | Activity (U-251 [2]): inactive | level, % of control at 10 µM (U-251 [3]): 99%

O=C(/C=C/c1c[nH]c2ccccc12)c1ccccc1
Activity (U-251 [1]): 109% | Activity (U-251 [2]): inactive | level, % of control at 10 µM (U-251 [3]): 76%

O=C(/C=C/c1c[nH]c2ccc(OCc3ccccc3)cc12)c1ccncc1
Activity (U-251 [1]): 56% | Activity (U-251 [2]): Active | level, % of control at 10 µM (U-251 [3]): 8%

COc1cc2c(/C=C/C(=O)c3ccncc3)c(C)[nH]c2cc1N=[N+]=[N-]
inhibition (U-251 [4]): Active

O=C(/C=C/c1c[nH]c2ccccc12)c1ccncc1
Activity (U-251 [1]): 58% | Activity (U-251 [2]): Active | level, % of control at 10 µM (U-251 [3]): 22%

Cc1ccc(C(=O)/C=C/c2c[nH]c3ccccc23)cc1
Activity (U-251 [2]): inactive

COC(=O)c1ccc(COc2ccc3[nH]c(C)c(/C=C/C(=O)c4ccncc4)c3c2)cc1
Activity (U-251 [1]): 79% | Activity (U-251 [2]): inactive | level, % of control at 10 µM (U-251 [3]): 76%

COc1ccc(C(=O)/C=C/c2c[nH]c3ccc(Br)cc23)cc1
Activity (U-251 [2]): inactive

COc1ccc2[nH]cc(/C=C/C(=O)c3cnccn3)c2c1
Activity (U-251 [1]): 88% | Activity (U-251 [2]): inactive | level, % of control at 10 µM (U-251 [3]): 96%

O=C(/C=C/c1c[nH]c2ccccc12)c1ccccn1
Activity (U-251 [1]): 96% | Activity (U-251 [2]): inactive | level, % of control at 10 µM (U-251 [3]): 53%

O=C(/C=C/c1c[nH]c2ccccc12)c1ccc(Cl)cc1
Activity (U-251 [2]): inactive

O=C(COc1ccccc1)c1c[nH]c2ccccc12
Activity (U-251 [2]): inactive

COc1ccc2c(c1)c(/C=C/C(=O)c1ccncc1)cn2C
Activity (U-251 [1]): 73% | Activity (U-251 [2]): Active | level, % of control at 10 µM (U-251 [3]): 52%

Cc1[nH]c2ccccc2c1/C=C/C(=O)c1ccncc1
inhibition (U-251 [5]): Active | Activity (U-251 [6]): Active | Activity (U-251 [7]): Active | Activity (U-251 [1]): 24% | Activity (U-251 [2]): Active | Activity (U-251 [8]): Active | Activity (U-251 [9]): Active | inhibition (U-251 [10]): Active | Activity (U-251 [11]): inactive | IC50 (U-251 [12]): 4.8 µM | inhibition (U-251 [13]): Active | level, % of control at 10 µM (U-251 [3]): 8%

COc1ccc2[nH]cc(/C=C/C(=O)c3ccncc3)c2c1
Activity (U-251 [1]): 58% | Activity (U-251 [2]): Active | level, % of control at 10 µM (U-251 [3]): 2%

Cc1[nH]c2ccc(OCc3ccc(C(=O)O)cc3)cc2c1/C=C/C(=O)c1ccncc1
Activity (U-251 [1]): 79% | Activity (U-251 [2]): inactive | level, % of control at 10 µM (U-251 [3]): 71%

Cc1[nH]c2ccc(N=[N+]=[N-])cc2c1/C=C/C(=O)c1ccncc1
inhibition (U-251 [4]): Active

O=C(NCCc1c[nH]c2ccc(Cl)cc12)c1cccnc1
Activity (U-251 [2]): inactive

O=C(/C=C/c1c[nH]c2ccccc12)c1cccnc1
Activity (U-251 [1]): 72% | Activity (U-251 [2]): inactive | level, % of control at 10 µM (U-251 [3]): 71%

O=C(/C=C/c1c[nH]c2ccc(O)cc12)c1ccncc1
Activity (U-251 [1]): 107% | Activity (U-251 [2]): inactive | level, % of control at 10 µM (U-251 [3]): 72%
